Screens: PubChem, several laboratories
In the library only some 3% were active in any assay of this set; here they are far more common.
Apaf-1 inh = human Apaf-1 inhibition | reconstituted apoptosome caspase-3 activity, DEVD-Rh110 fluorescence | inhibition, % at 20 µM | 330,000 compounds, 0.71% hits | AID 489030; active = inhibition of at least 40% at 20 µM;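 also: plate controls were DMSO wells for no effect and DEVD-CHO caspase inhibitor wells for full effect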
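Material: biochemical Apaf-1 apoptosome reconstitution. Medium: Hepes buffer, pH 7.5. Also added: cytochrome c activation, bis-DEVD rhodamine 110 substrate. Timing: 30 min compound preincubation, 50 min activation, room temperature. Measured by: rhodamine 110 fluorescence at Ex 480/Em 540 nm.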
MEKK2 mut-MEK5 = signal of MEK5 binding to mutant human MEKK2 PB1 domain; bead flow cytometry, Alexa488-MEK5 binding to MEKK2 mutant; percent response, % at 10 µM; 290,000 compounds, 0.35% hits; AID 1530; in the data active = percent response above about 24%, passing the limit was not always enough
UBC13 polyUb = blocks human UBC13 polyubiquitin chain formation | TR-FRET | AID 485273 | inhibition, % at 20 µM | 330,000 compounds, 0.47% hits; in the data active = inhibition above about 45%, passing the limit was not always enough
Target sequence (P61088 whole entry, looked up): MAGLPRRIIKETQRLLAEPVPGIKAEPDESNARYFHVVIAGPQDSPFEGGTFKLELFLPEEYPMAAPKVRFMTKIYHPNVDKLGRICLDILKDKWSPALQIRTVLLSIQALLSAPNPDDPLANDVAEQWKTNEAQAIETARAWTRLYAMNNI
MEKK2wt PB1 HTS = raises or lowers MEK5 binding to wildtype human MEKK2 PB1 domain; 290,000 compounds, 1.1% hits; binding response (% of control), % at 10 µM; Q9Y2U5; AID 1531; bead flow cytometry, Alexa488-MEK5 binding to MEKK2 WT; actives lie on both sides; in the data active = binding response below about 67% or above about 130%
UCH37 inh = human UCH37 deubiquitinating enzyme inhibition. Q9Y5K5. purified proteasome/UCH37, Ub-AMC cleavage fluorescence. inhibition, % (no concentration beside the values). 330,000 compounds, 0.33% hits;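 active = mean inhibition over replicate wells above about 20%, limit read from the data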;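 also: 0% = compound-free wells with enzyme and 100% = wells lacking proteasome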
Target sequence (Q9Y5K5 whole entry, looked up): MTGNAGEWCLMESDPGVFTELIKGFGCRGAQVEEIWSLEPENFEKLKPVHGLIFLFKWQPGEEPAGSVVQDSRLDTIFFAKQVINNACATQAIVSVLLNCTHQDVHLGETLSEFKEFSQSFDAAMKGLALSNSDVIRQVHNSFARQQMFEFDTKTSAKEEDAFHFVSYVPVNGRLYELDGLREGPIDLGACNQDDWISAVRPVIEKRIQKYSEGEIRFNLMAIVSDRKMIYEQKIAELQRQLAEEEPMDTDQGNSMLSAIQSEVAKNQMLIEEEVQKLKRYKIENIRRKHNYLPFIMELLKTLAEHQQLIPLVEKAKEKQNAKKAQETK
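Assay system: Proteasome-bound UCH37. Buffer or medium: pH 7.4 Tris-HCl (50 mM) with ovalbumin, ATP-MgCl2, DTT. Incubation: 30 min preincubation with enzyme, 25 min cleavage at room temperature. Measured by: fluorescence, ex 355 nm, em 460 nm. Read-out basis: percent inhibition. Control set: wells without proteasome as full block, compound-free enzyme plus substrate as uninhibited.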
MEKK3 PB1 HTS = raises or lowers MEK5 binding to the human MEKK3 PB1 domain. AID 1529. Q99759. bead-based flow cytometry, Alexa488-MEK5 binding to MEKK3; actives lie on both sides; 0 = blocked by unlabeled MEK5, 100 = vehicle. 290,000 compounds, 1.4% hits. binding response (% of control), % at 10 µM;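 active = binding response more than 3 SD above or below the average of its plate-row segment, actives on both sides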;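 also: Alexa488 bead fluorescence after subtracting the streptavidin-only scavenger bead signal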
MEKK2wt confirm = raises or lowers MEK5 binding to wildtype human MEKK2, retest; shares compounds with MEKK3 PB1 HTS; bead flow cytometry, Alexa488-MEK5 binding to MEKK2 WT; actives lie on both sides; binding response (% of control), % at 10 µM; 5,900 compounds, 2.4% hits; AID 1892; in the data active = binding response below about 16% or above about 210%; inactive = in between
MEKK2mut-MEK5 = signal of MEK5 binding to mutant human MEKK2, retest; shares compounds with MEKK3 PB1 HTS; bead flow cytometry, Alexa488-MEK5 binding to MEKK2 mutant; percent response, % at 10 µM; 5,900 compounds, 2% hits; AID 1893; in the data active = percent response mostly above about 71%, no sharp cut-off; inactive = mostly below about 38%;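 also: higher means compound restores mutant binding toward wildtype level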
MEKK3 confirm = confirmation of inhibitors of MEK5 binding to human MEKK3. AID 1894. bead flow cytometry, Alexa488-MEK5 binding to MEKK3; stronger effect = lower value. 5,900 compounds, 1.8% hits. binding response (% of control), % at 10 µM. shares compounds with MEKK3 PB1 HTS;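 active = binding response below 72% of control, or above a set upper limit, though filed actives all read lower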;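 also: 100% = DMSO only wells and 0% = binding blocked by excess unlabeled MEK5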
Casp3 counter = inhibits human caspase-3 in UBC13 counter-screen; shares compounds with UBC13 polyUb; Recombinant caspase-3, Caspase-Glo 3/7 luminescence, 60 min; inhibition, % at 20 µM; 1,400 compounds, 4% hits; AID 488856;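 active = mean inhibition across replicates above about 26%, limit read from the data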;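 also: plate controls were DMSO with caspase-3 for no effect and DMSO wells lacking enzyme for full effect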
UBC13 confirm = human UBC13 polyubiquitin inhibition, confirmed. 1,400 compounds, 68% hits. UBC13 polyubiquitination, TR-FRET, biochemical. inhibition, % at 10 µM. shares compounds with UBC13 polyUb; in the data active = inhibition above about 45%
Starred values were filed as active, the others as inactive; . = no result shown; [ ] = remark or other dose.

SMILES	Apaf-1 inh	MEKK2 mut-MEK5	UBC13 polyUb	MEKK2wt PB1 HTS	UCH37 inh	MEKK3 PB1 HTS	MEKK2wt confirm	MEKK2mut-MEK5	MEKK3 confirm	Casp3 counter	UBC13 confirm
Cn1c(=O)[nH]c(=O)c2c1nc(Br)n2Cc1ccccc1F	-1	3	8	107	-1	105	.	.	.	.	.
CCCCCc1cc(=O)oc2c(C(CCN(CC)CC)c3ccc(N(C)C)cc3)c(OC)cc(OC)c12 (stereo not given)	30	23	80*	166*	2	108	185	37	109	-2	39
Cc1ccc2nc(/N=C(\N)NC(=O)NC3CCCCC3)nc(C)c2c1	15	25	49*	141*	.	103	135	27	108	1	68*
COc1ccc(Nc2nc(N3CCCC3)c3ccccc3n2)cc1	39	45*	51*	185*	0	107	159	44	109	-2	49*
COc1ccc(-n2nc(C(=O)NCC(=O)NC3CCCCC3)c3ccccc3c2=O)c(OC)c1	9	13	4	112	2	108	.	.	.	.	.
COc1ccccc1NC(=O)c1ccc(NC(=O)COC(=O)C(C)C)cc1	2	-2	0	96	6	94	.	.	.	.	.
c1ccc(Nc2nc(NCc3ccco3)c3ccccc3n2)cc1	16	10	48*	174*	-94	100	190	62	115	-1	76*
Fc1ccc(NC(=S)Nc2ccc(Cl)cc2)cc1	-19	5	1	129	6	141*	99	-5	97	.	.
O=C1c2cccc3cccc(c23)C(=O)N1CCN1CCN(CC(O)COc2ccc3ccccc3c2)CC1 (stereo not given)	18	5	105*	149*	-1	111	178	43	105	-2	112*
CCCNC(=O)c1nn2c(C(F)(F)F)cc(-c3ccccc3)nc2c1Br	1	3	22	102	-4	101	.	.	.	.	.
COc1cc(CCCN2C(=O)C(=O)NC[C@@H]2c2ccccc2)cc(OC)c1OC	-3	1	4	94	2	94	.	.	.	.	.
COC(=O)C1=C(C)N(Cc2ccccc2)C(=NCc2cccc(C(F)(F)F)c2)N[C@H]1c1cccc(F)c1	37	89*	97*	208*	1	108	221*	64	108	-4	84*
COc1ccc(-c2noc(CCC(=O)NC3CCN(Cc4ccccc4)CC3)n2)cc1	12	5	9	118	2	108	.	.	.	.	.
[O-][n+]1onc2c1CCc1c-2nn(-c2ccccc2Cl)[n+]1[O-]	-5	-2	3	99	4	98	.	.	.	.	.
Cc1ccc(C)c(NC(=O)CSc2c(C)n[nH]c2C)c1	-7	-4	-7	103	0	101	.	.	.	.	.
COc1cc(C(=O)NNC(=O)C2CSC3(C)CCC(=O)N23)cc(OC)c1OC (stereo not given)	9	.	-10	.	0	.	.	.	.	.	.
CCCCCc1cc(=O)oc2c(C(CCN3CCCCC3)c3cc(OC)c(OC)c(OC)c3)c(OC)cc(OC)c12 (stereo not given)	29	13	81*	147*	0	108	155	25	102	3	46*
O=C(Nc1ccc(Cl)c(C(F)(F)F)c1)NC1CC2CCCC(C1)N2Cc1ccccc1 (stereo not given)	22	7	46*	215*	5	106	171	33	106	-5	63*
CCCCCCOc1ccc(/C(C)=N/NC2=NCCN2)cc1	38	36*	60*	204*	.	112	205	64	111	-3	85*
Cc1ccc(C(=O)N/C(=C\c2ccc(-c3cccc([N+](=O)[O-])c3)o2)C(=O)NCCCN(C)C)cc1	1	22	48*	141*	15	112	113	6	95	-2	63*
O=S(=O)(c1ccccc1)N1N=C(c2ccc(O)cc2)CC1c1ccco1 (stereo not given)	4	1	-1	100	2	99	.	.	.	.	.
C=CCNc1nc(NCc2ccccc2)c(C#N)c2c1CN(C)CC2	2	9	14	121	-46	104	.	.	.	.	.
CCN1CCN(Cc2ccc(NC(=O)c3cc(NC(=O)c4cnn(-c5ccccc5)c4N)cc(OC)c3)cc2C(F)(F)F)CC1	19	53*	79*	151*	1	107	214*	48	100	-4	50*
COc1cc(S(=O)(=O)n2ccc(C)n2)c(OC)cc1Cl	-9	4	-11	101	4	106	.	.	.	.	.
O=C(C[n+]1cc(-c2ccc(Cl)c(Cl)c2)n2c1CCC2)N1c2ccccc2Sc2ccccc21	26	55*	45*	221*	16	97	146	18	86	-4	39
c1ccc(-c2nc3ccccc3[nH]2)cc1	8	8	-16	108	3	103	.	.	.	.	.
CCCCCN=C(N)N/N=C/c1c[nH]c2ccc(OC)cc12	78*	40*	107*	263*	.	117	181	46	110	-5	111*
